The record followed here is ChEMBL document CHEMBL1649387, “Synthesis and evaluation of quinonoid compounds against tumor cell lines” (Eur J Med Chem, 2011).

The subject of test [1] is SF-295. As to the kind of experiment: Cytotoxicity against human SF295 cells after 72 hrs by MTT assay. Type of test: functional, cell-based. The following applies: SF-295, 72 h.
Test [2] deals with MDA-MB-435. Briefly: Cytotoxicity against human MDA-MB-435 cells after 72 hrs by MTT assay. The following applies: MDA-MB-435, 72 h. Type of test: functional, cell-based.
Test [3] relates to SF-295. As to the kind of experiment: Induction of apoptosis in human SF295 cells assessed as apoptotic nuclei at 5 uM after 24 hrs by acridine orange/ethidium bromide staining based fluorescence microscopy. Type of test: functional. In short, it runs like this: (§1)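 Cells exposed 24 h, with or without 24 h pretreatment with 1-bromoheptane. Cell suspension mixed with acridine orange/ethidium bromide (each 100 in PBS) and spread on slide. 300 cells counted per point by fluorescence microscopy to give % apoptotic cells. Mean ± S.E.M. of three experiments.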

Test [4] relates to HCT-8. Briefly: Induction of apoptosis in human HCT8 cells assessed as apoptotic nuclei at 5 uM after 24 hrs by acridine orange/ethidium bromide staining based fluorescence microscopy in presence of 1-bromoheptane. Type of test: functional. In a few lines: as §1
Test [5] concerns SF-295. Briefly: Induction of apoptosis in human SF295 cells assessed as apoptotic nuclei at 5 uM after 24 hrs by acridine orange/ethidium bromide staining based fluorescence microscopy in presence of 1-bromoheptane. It is filed as functional. In short, it runs like this: as §1
Test [6] has as its system HL-60. Briefly: Induction of apoptosis in human HL60 cells assessed as apoptotic nuclei at 5 uM after 24 hrs by acridine orange/ethidium bromide staining based fluorescence microscopy in presence of 1-bromoheptane. Type of test: functional. In short, it runs like this:
as §1

Test [7] deals with HL-60. As to the kind of experiment: Cytotoxicity against human HL60 cells after 72 hrs by MTT assay. Type of test: functional, cell-based. The following applies: HL-60, 72 h.
The subject of test [8] is MDA-MB-435. Briefly: Induction of apoptosis in human MDA-MB-435 cells assessed as apoptotic nuclei at 5 uM after 24 hrs by acridine orange/ethidium bromide staining based fluorescence microscopy in presence of 1-bromoheptane. Type of test: functional. In short, it runs like this:
as §1

In test [9] the test system is MDA-MB-435. As to the kind of experiment: Induction of apoptosis in human MDA-MB-435 cells assessed as apoptotic nuclei at 5 uM after 24 hrs by acridine orange/ethidium bromide staining based fluorescence microscopy. Type of test: functional. In a few lines: as §1
Test [10] concerns HCT-8. Briefly: Cytotoxicity against human HCT8 cells after 72 hrs by MTT assay. It is filed as functional, cell-based. The following applies: HCT-8, 72 h.
In test [11] the test system is PBMC. Briefly: Cytotoxicity against human PBMC cells after 72 hrs by Alamar Blue assay. Type of test: cell-based.
The subject of test [12] is HCT-8. Briefly: Induction of apoptosis in human HCT8 cells assessed as apoptotic nuclei at 5 uM after 24 hrs by acridine orange/ethidium bromide staining based fluorescence microscopy. It is filed as functional. In a few lines:
as §1

Test [13] deals with HL-60. As to the kind of experiment: Induction of apoptosis in human HL60 cells assessed as apoptotic nuclei at 5 uM after 24 hrs by acridine orange/ethidium bromide staining based fluorescence microscopy. It is filed as functional. In a few lines: as §1

Molecules are shown by their SMILES.

On to `Cc1cccc(-c2nc3ccc4c(c3[nH]2)C(=O)c2ccccc2C4=O)c1`, for which the IC50 in test [1], in test [2], in test [7], in test [10] and in test [11] was greater than 14.8 µM in each case. Besides, the Activity in [3] was 10.05%; in [4], 7.28%; in test [5], 7.38%; in [6] it was 6.18%; in test [8], 6.17%; in test [9] it was 9.81%. The figures for the Activity in test [12] and in test [13] were 12.01% and 7.33%, respectively.
Regarding `CC(C)=CCC1=C(OC2(CC=C(C)C)C(=O)C(=O)c3ccccc3C2=O)C(=O)c2ccccc2C1=O` (configuration not stated), the IC50 in [1] was greater than 10.4 µM; in test [2], greater than 10.4 µM; in test [7], greater than 10.4 µM; in test [10], 9.76 µM; in [11], greater than 10.4 µM. Moreover, the Activity in test [3] was 11.45%; in test [4] it was 9.16%; in test [5], 7.3%; in [6] it was 8.46%; in test [8], 5.82%; in test [9], 4.72%. The Activity is listed as 8.52% in [12] and 11.17% in [13].
For the molecule `O=C1c2ccccc2C(=O)c2c1ccc1nc(-c3ccccc3)[nH]c21`, the concentration for half-maximal inhibition (IC50) in [1], in test [2], in test [7], in test [10] and in test [11] was greater than 15.4 µM each time. The Activity in test [3] is given as 7.32%; in [4] it was 8.11%; in [5], 9.17%; in [6], 8.37%; in test [8], 11.44%; in test [9] it was 9.02%. Besides, the Activity in [12] was determined as 10.35%; in test [13], 12.59%.
In the case of `CC(C)CCC1=C(OC2(CCC(C)C)C(=O)C(=O)c3ccccc3C2=O)C(=O)c2ccccc2C1=O` (configuration not stated), the IC50 in test [1], in test [2], in test [7], in test [10] and in test [11] was greater than 10.3 µM throughout. The Activity came to 7.94% in test [3]; 11.46% in test [4]; 8.01% in test [5]; 4.17% in [6]; 7.44% in test [8]; 9.51% in test [9]. Besides, the Activity in test [12] came to 8.71%; in test [13], 8.13%.
